Test results from ChEMBL document CHEMBL4359825, “Synthesis of novel S-linked dihydroartemisinin derivatives and evaluation of their anticancer activity” (Eur J Med Chem, 2019).
Calls of active or inactive are those of the source. The calls are words filed in the database; no cut-off is given here.

Assays:
PC-3 [1] = assay: Anticlonogenic activity against human PC3 cells assessed as reduction in colony formation incubated for 72 hrs supplemented with fresh medium containing measured after 15 days by colony formation assay; type: functional, cell-based
Outline: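 Clonogenic assay: PC-3 seeded at 500 cells/well in six-well plates, allowed to adhere overnight, then treated. Medium and compound renewed every 72 h over 15 days. Colonies fixed with 3.7% formaldehyde for 20 min, stained with 0.4% crystal violet and counted. Three experiments, each in quadruplicate, expressed as fold change versus control.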

PC-3 [2] = assay: Induction of reactive oxygen species generation in human PC3 cells assessed as increase in intracellular ROS level at 3 to 10 uM incubated for 3 hrs by CM-H2DCFDA staining based fluorescence microscopy analysis; type: functional, cell-based
Outline: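 Approx. 1×10^5 PC-3 cells per well treated 3 h at 3 or 10 μM; medium replaced with 10 μM CM-H2DCFDA for 30 min in dark at 37 °C, nuclei counterstained Hoechst 33342 (1 μg/mL) 15 min at room temperature; fluorescence microscopy, percentage ROS-producing cells scored versus vehicle.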

PC-3 [3] = assay: Upregulation of p21 mRNA expression in human PC3 cells at 3 to 10 uM measured after 72 hrs by TRIzol dye based RT-PCR analysis; type: functional, cell-based
Outline: (§1)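 PC-3 cells (1.25×10^5 per well) treated 72 h at 3 or 10 μM; total RNA by TRIzol, cDNA from 2 μg; SYBR real-time PCR, 95 °C 10 min then 40 cycles 95 °C 15 s/60 °C; Ct normalised to GAPDH, relative expression by 2^-ΔΔCt; three experiments.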

HeLa = assay: Anticancer activity against human HeLa cells assessed as cell viability measured after 72 hrs by MTT assay (reference value: 100 +/- 11.5 %); type: functional; design: concentration or dose not given beside the values
HepG2 = assay: Anticancer activity against human HepG2 cells assessed as cell viability measured after 72 hrs by MTT assay (reference value: 100 +/- 6.5 %); type: functional; design: concentration or dose not given beside the values
PC-3 [4] = assay: Cell cycle arrest in human PC3 cells assessed as accumulation at G2/M phase at 3 uM measured after 48 hrs by RNase/propidium iodide staining based flow cytometry analysis (reference value: 34.95 %); type: functional
PC-3 [5] = assay: Downregulation of E2F1 mRNA expression in human PC3 cells at 3 to 10 uM measured after 72 hrs by TRIzol dye based RT-PCR analysis; type: functional, cell-based
Outline: (§2)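 PC-3 (1.25 × 10^5/well) treated 72 h with 3 or 10 μM. Total RNA extracted with TRIzol; cDNA made from 2 μg RNA. SYBR qPCR: 95 °C 10 min, then 40 cycles of 95 °C/60 °C. Expression normalised to GAPDH by 2^-ΔΔCt; three experiments.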

PC-3 [6] = assay: Antiproliferative activity against human PC3 cells assessed as reduction in cell viability upto 10 uM incubated for 24 hrs by MTT assay; type: functional, cell-based
PC-3 [7] = assay: Downregulation of cyclinB1 mRNA expression in human PC3 cells at 3 to 10 uM measured after 72 hrs by TRIzol dye based RT-PCR analysis; type: functional, cell-based; outline: as §2
PC-3 [8] = assay: Downregulation of cMyc in human PC3 cells at 3 to 10 uM measured after 72 hrs by Western blot analysis; type: functional, cell-based
Outline: (§3)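 Western blot: PC-3 seeded 1.25 × 10^5/well, exposed to 0.1–10 μM for 72 h. Lysed in 2× SDS buffer and sonicated; 20–25 μg protein run on 12% SDS gel, transferred to PVDF, blocked in 5% BSA/TBST. Primary antibodies overnight, secondary 1 h; ECL detection, β-actin loading control.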

PC-3 [9] = assay: Antimetastatic activity against human PC3 cells assessed as inhibition of MMP-9 at 3 to 10 uM measured after 48 hrs by gelatin zymography; type: functional, cell-based
Outline: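 PC-3 monolayers scratched, then treated with 3 or 10 μM for 48 h in serum-containing medium, then 24 h in serum-free medium. Conditioned medium run non-reduced on 7.5% SDS-PAGE containing gelatin 4 mg/mL. Gel washed in 2.5% Triton X-100, incubated 24 h at 37 °C in Tris pH 7.5 with CaCl2/ZnCl2, Coomassie stained; lysis seen as clear bands.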

PC-3 [10] = assay: Cell cycle arrest in human PC3 cells assessed as accumulation at G0/G1 phase at 10 uM measured after 48 hrs by RNase/propidium iodide staining based flow cytometry analysis (reference value: 42.59 %); type: functional
PC-3 [11] = assay: Induction of cell death in human PC3 cells measured after 72 hrs by propidium iodide staining based flow cytometry analysis; type: functional
Outline: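 PC-3 cells in six-well plates exposed to 3 or 10 μM for 72 h, 0.1% DMSO vehicle as control; cells harvested, PBS-washed, stained with propidium iodide (5 μg/mL) 20 min at 4 °C; percentage dead cells read by flow cytometry; t-test against vehicle.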

PC-3 [12] = assay: Induction of apoptosis in human PC3 cells assessed as decrease in pro-caspase-9 level after 72 hrs by Western blot analysis; type: functional, cell-based; outline: as §3
PC-3 [13] = assay: Downregulation of PCNA mRNA expression in human PC3 cells at 3 to 10 uM measured after 72 hrs by TRIzol dye based RT-PCR analysis; type: functional, cell-based; outline: as §2
PC-3 [14] = assay: Antimigratory activity against human PC3 cells assessed as reduction in cell migration at 10 uM measured upto 24 hrs in presence of pan-caspase inhibitor Z-VAD-fmk by scratch wound healing assay; type: functional, cell-based
Outline: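 PC-3 monolayers pretreated 2 h with pan-caspase inhibitor Z-VAD-FMK (10 μM) before scratching and treatment with test agent. Wound closure imaged by phase contrast at 0, 12 and 24 h.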

A-431 = assay: Anticancer activity against human A431 cells assessed as cell viability measured after 72 hrs by MTT assay (reference value: 100 +/- 11.7 %); type: functional; design: concentration or dose not given beside the values
[15] = target: Peptidyl-prolyl cis-trans isomerase NIMA-interacting 1 (Homo sapiens) (UniProt Q13526); assay: Inhibition of proteasome mediated Pin1 in human PC3 cells at 10 uM measured after 72 hrs in presence of MG132; type: cell-based
PC-3 [16] = assay: Downregulation of BCL-xL mRNA expression in human PC3 cells at 3 to 10 uM measured after 72 hrs by TRIzol dye based RT-PCR analysis; type: functional, cell-based; outline: as §2
A549 = assay: Anticancer activity against human A549 cells assessed as cell viability measured after 72 hrs by MTT assay (reference value: 100 +/- 9.6 %); type: functional; design: concentration or dose not given beside the values
PC-3 [17] = assay: Induction of apoptosis in human PC3 cells assessed as down-regulation of BCL-xL expression measured after 72 hrs by Western blot analysis; type: functional, cell-based; outline: as §3
PC-3 [18] = assay: Upregulation of NOXA mRNA expression in human PC3 cells at 3 to 10 uM measured after 72 hrs by TRIzol dye based RT-PCR analysis; type: functional, cell-based; outline: as §1
PC-3 [19] = assay: Antiproliferative activity against human PC3 cells assessed as reduction in cell viability at 1 to 10 uM incubated for 72 hrs by MTT assay; type: functional, cell-based
PC-3 [20] = assay: Cell cycle arrest in human PC3 cells assessed as accumulation at G0/G1 phase at 3 uM measured after 48 hrs by RNase/propidium iodide staining based flow cytometry analysis (reference value: 42.59 %); type: functional

Peptidyl-prolyl cis-trans isomerase NIMA-interacting 1 (Homo sapiens), sequence (Q13526 whole entry): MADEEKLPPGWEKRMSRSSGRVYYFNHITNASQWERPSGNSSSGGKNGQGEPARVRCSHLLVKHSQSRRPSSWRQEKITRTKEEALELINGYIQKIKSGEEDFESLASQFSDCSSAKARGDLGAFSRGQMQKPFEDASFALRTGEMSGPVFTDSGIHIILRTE

For `COC(=O)Cc1ccc(S[C@@H]2O[C@@H]3O[C@@]4(C)CC[C@H]5[C@H](C)CC[C@@H]([C@H]2C)[C@@]35OO4)cc1`, the Activity (PC-3 [1]) was “Dose-dependent effect”, the Activity (PC-3 [2]) was “Active” and the Activity (PC-3 [3]) was “Active”. For the same compound, the Activity (HeLa) was 43%, the Activity (HepG2) was 50% and the Activity (PC-3 [4]) was 32.24%. For the same compound, the Activity (PC-3 [5]) was “Active”, the Activity (PC-3 [6]) was “inactive” and the Activity (PC-3 [7]) was “Active”. For the same compound, the Activity (PC-3 [8]) was “Active”, the inhibition (PC-3 [9]) was “Dose-dependent effect” and the Activity (PC-3 [10]) was 53.71%. The Activity (PC-3 [11]) was “Dose-dependent effect”, the Activity (PC-3 [12]) was “Dose-dependent effect” and the Activity (PC-3 [13]) was “Active”. The inhibition (PC-3 [14]) was “inactive”, the Activity (A-431) was 35% and the inhibition [15] was “inactive”. For the same compound, the Activity (PC-3 [16]) was “Active”, the Activity (A549) was 68% and the Activity (PC-3 [17]) was “Dose-dependent effect”. For the same compound, the Activity (PC-3 [18]) was “Active”, the Activity (PC-3 [19]) was “Active” and the Activity (PC-3 [20]) was 54.49%.
